ERAP1 inh = inhibitors of human ERAP1 aminopeptidase; Q9NZ08; recombinant ERAP1, Leu-AMC fluorescence, 60 min; inhibition, % at 10.7 µM; hit rate 0.15% among 340,000; AID 652197;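 active = mean replicate inhibition of at least 30%, or all replicates individually reaching that 30% level; inactive = mean below 30% and not every replicate reaching it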
INS-1E GSIS act = primary screen for activators of insulin secretion dependent on glucose, INS-1E cells, GLuc reporter luminescence | INS-1E GLuc reporter insulin secretion, 2-3 h | activation, % at 16.6 µM | hit rate 0.61% among 370,000 | AID 743287;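 active = lowest replicate activation of at least 40%, so every replicate reaches that level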
MLL AF4-AF9 inh = inhibitors of human MLL-AF4/AF9 interaction; P42568; AID 651704; inhibition, % at 10 µM; hit rate 0.47% among 350,000; AlphaScreen, biotin-AF4 peptide binding to FLAG-AF9;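 active = every replicate reaching a set inhibition limit, whatever the replicate mean, cut at about 25% in these data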
RAD52 anneal inh = blocks human RAD52 DNA annealing; P43351; recombinant RAD52 DNA annealing, FRET fluorescence; inhibition, % at 18.7 µM; hit rate 0.46% among 360,000; AID 651710;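 active = every replicate showing at least 50% inhibition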
Target sequence (P43351 whole entry, looked up): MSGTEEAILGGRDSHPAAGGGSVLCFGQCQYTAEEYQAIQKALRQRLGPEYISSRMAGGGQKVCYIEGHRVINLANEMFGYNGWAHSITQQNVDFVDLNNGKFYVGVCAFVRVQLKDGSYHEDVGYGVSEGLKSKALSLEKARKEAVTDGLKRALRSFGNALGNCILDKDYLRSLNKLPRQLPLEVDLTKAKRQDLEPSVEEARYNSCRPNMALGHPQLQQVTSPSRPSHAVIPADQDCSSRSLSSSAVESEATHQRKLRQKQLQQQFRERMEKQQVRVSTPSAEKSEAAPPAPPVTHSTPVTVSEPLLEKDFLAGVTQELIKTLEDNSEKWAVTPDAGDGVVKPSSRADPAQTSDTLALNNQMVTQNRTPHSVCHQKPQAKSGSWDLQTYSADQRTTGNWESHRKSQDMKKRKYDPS
S100A4 MyoIIA = inhibitors of human S100A4 binding to myosin IIA peptide. P26447. S100A4/TAMRA-MyoIIA peptide fluorescence polarization. inhibition, % at 10.7 µM. hit rate 0.14% among 360,000. AID 652163;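 active = mean inhibition of at least 70% across replicates, with every replicate also reaching that level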
Target sequence (P26447 whole entry, looked up): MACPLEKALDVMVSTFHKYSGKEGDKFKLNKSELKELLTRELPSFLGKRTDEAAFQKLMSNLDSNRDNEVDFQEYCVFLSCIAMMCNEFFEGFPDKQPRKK
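incubation = readout 5 min after mixing, signal stable up to 60 min | system = S100A4 monomer protein | buffer or medium = HEPES pH 7.2 with CaCl2, KCl, NaCl, DTT, Triton | benchmarks = neutral control DMSO, positive control TFP | also added = fluorescent myosin IIA peptide, 5 nM | compound dosing = one concentration per compound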
Hits are given with their value; 0 = inactive; - = no result given. This is a sample that favours compounds with a hit; in the whole collection about 1.5% have one here.

SMILES | ERAP1 inh | INS-1E GSIS act | MLL AF4-AF9 inh | RAD52 anneal inh | S100A4 MyoIIA
CCOc1ccc(CCNC(=O)COC(=O)Cn2nc(C)c([N+](=O)[O-])c2C)cc1OCC | 0 | 56 | 0 | 0 | 0
CCOC(=O)C1=NN(C(=O)Nc2cccc(C(F)(F)F)c2)C2C(=O)N(c3cccc(C(F)(F)F)c3)C(=O)C12 (stereo not given) | - | 100.1 | - | - | -
CCCCCCn1c(O)c(/C=C2\C=NN=C2c2ccccc2)sc1=S | - | 164 | - | - | -
COc1ccc(CN2CC3(CCN(C(=O)Nc4cccc(F)c4)CC3)c3c([nH]c4cc(OC)ccc34)[C@@H]2CO)cc1 | - | 0 | - | - | -
Cc1noc(C)c1NC(=O)N(C)C[C@H]1Oc2cc(C#CCC(C)C)ccc2S(=O)(=O)N([C@H](C)CO)C[C@@H]1C | 0 | 0 | 0 | 0 | 0
CCOc1cccc(/C=C/C(=O)O)c1 | 0 | 0 | 47.3 | 0 | 0
CCC(=O)NC(c1cccs1)c1cc(Cl)c2cccnc2c1O (stereo not given) | 0 | 0 | 0 | 0 | 0
O=C(Nc1ccc(F)cc1)C(Sc1nnc2ccccn12)c1ccccc1 (stereo not given) | 0 | 0 | 49 | 0 | 0
CCOC(=O)C1=C(c2ccccc2)NC(=O)NC1c1cc(Cl)c(O)c(OC)c1 (stereo not given) | 0 | 0 | 0 | 0 | 0
O=C(C[C@@H]1C[C@H]2c3cc(NC(=O)Nc4ccccc4F)ccc3O[C@H]2[C@@H](CO)O1)NCc1ccc(Oc2ccccc2)cc1 | - | 0 | - | - | -
Cn1cnc(S(=O)(=O)N2CCCCN3[C@H](C2)[C@H](c2ccc(C4=CCCC4)cc2)[C@@H]3CO)c1 | - | - | 0 | 0 | -
Cc1c(Cl)c([N+](=O)[O-])nn1CC(=O)NCc1ccc(Cl)cc1 | 0 | 0 | 0 | 0 | 0
CC(C)CC#Cc1ccc2c(c1)O[C@@H](CN(C)Cc1cccc(F)c1)[C@@H](C)CN([C@H](C)CO)S2(=O)=O | 0 | 0 | 0 | 0 | 0
CC(C)Cc1nc2c(nnn2Cc2ccccc2F)c(=O)[nH]1 | - | 0 | 38 | 0 | 0
CCCCCCSc1cc(-c2nc3cc(C)ccn3c2NCCCC)ccc1OC | 0 | 0 | 0 | 0 | 0
O=C(CCl)Nc1ccc(N2CCCCCC2)cc1 | 0 | 0 | 51 | 0 | 0
CC(=O)Nc1ccc2c(c1)CC(=O)N(C)C[C@@H](C)[C@@H](CN(C)C(C)=O)O2 | - | 0 | - | - | -
COc1ccc(C)c2sc(N(CCCN(C)C)C(=O)c3ccc(S(=O)(=O)N4CCc5ccccc5C4)cc3)nc12 | 0 | 189 | 0 | 95 | 0
CCOc1ccc(CCNC(=O)COC(=O)/C=C/c2ccccc2OC)cc1OCC | 0 | 47 | 0 | 0 | 0
COc1ccc2c3c([nH]c2c1)[C@H](CO)N(S(C)(=O)=O)CC31CCN(CC2CC2)CC1 | 0 | 0 | 0 | 0 | 0
CCOc1ccc(C(=O)NCc2ccccn2)cc1 | 0 | 0 | 0 | 0 | 0
C[C@@H]1CCCCO[C@H](CN(C)Cc2ccc(C(=O)Nc3ccccc3N)cc2)[C@@H](C)CN([C@H](C)CO)C(=O)c2cc(NS(=O)(=O)c3ccc(F)cc3)ccc2O1 | 0 | 0 | 0 | 59 | 0
O=S(=O)(O)c1cc(O)c2cc(Nc3ccccc3)ccc2c1 | 43 | - | 0 | 0 | 0
CCOC(=O)C1=C(C)N(c2ccccc2)C(=O)/C1=C\c1cccs1 | - | 88.3 | - | - | -
CCCC(=O)Nc1ccc2c(c1)OC[C@@H](C)N(C(=O)c1cnccn1)C[C@@H](C)[C@H](OC)CN(C)C2=O | 0 | 0 | 0 | 0 | 141.5
SMILES | ERAP1 inh | INS-1E GSIS act | MLL AF4-AF9 inh | RAD52 anneal inh | S100A4 MyoIIA
COc1ccc(NC(=O)Nc2ccc3c(c2)CC(=O)N([C@H](C)CO)C[C@H](C)[C@@H](CN(C)S(=O)(=O)c2ccc(C)cc2)O3)cc1 | 0 | 0 | 0 | 0 | 0
Cn1cc(C(=O)NCc2ccc(Cl)cc2)c(=O)c2cc(S(=O)(=O)N3CCOCC3)ccc21 | 0 | 0 | 0 | 0 | 0
CC(C)c1[nH]nc2c1C(c1ccccc1)NC2=O (stereo not given) | 0 | 44 | - | 0 | 0
CCOC(=O)Cc1csc(NC(=O)/C=C/c2ccc(Br)o2)n1 | 0 | 0 | 33 | 0 | 0
S=C(NCc1ccccc1)Nc1ccc2cn[nH]c2c1 | 0 | 40.1 | 0 | 0 | 0
O=C(C[C@@H]1C=C[C@@H](NC(=O)c2ccc3c(c2)OCO3)[C@@H](CO)O1)NCc1ccc(Cl)cc1 | 0 | 0 | 0 | 0 | 0
O=C(Nc1ccc(C2=NCCN2)cc1)c1ccc(C(=O)Nc2ccc(C3=NCCN3)cc2)c([N+](=O)[O-])c1 | 0 | 0 | 38 | 104 | 0
Cc1ccc2sc(N(CCCN(C)C)C(=O)c3ccc(S(=O)(=O)N4CCc5ccccc5C4)cc3)nc2c1C | 0 | 0 | 0 | 0 | 0
O=C(C[C@@H]1C[C@H]2c3cc(NC(=O)NC4CCCC4)ccc3O[C@H]2[C@@H](CO)O1)NC1CCCC1 | 0 | 0 | 0 | 0 | 0
CCC(=O)N1CC2(CCN(Cc3ccc(Cl)cc3)CC2)c2c([nH]c3cc(OC)ccc23)[C@@H]1CO | - | 0 | 26 | - | -
COc1cccc(-c2ccc(C3[C@H]4CNC[C@@H]3N4C(=O)Nc3ccc4c(c3)OCO4)cc2)c1 (stereo not given in full) | 0 | 0 | 0 | 71 | 0
COC(=O)C[C@@H]1CC[C@H]2[C@H](COc3ccc(NS(=O)(=O)c4ccc(C)cc4)cc3C(=O)N2C)O1 | 0 | 0 | 0 | 0 | 101
COCC(=O)Nc1ccc2c(c1)OC[C@H](C)N(C(=O)c1ccccc1)C[C@@H](C)[C@@H](OC)CN(C)C2=O | 0 | 0 | 0 | 0 | 0
CN(C)c1cncc(C(=O)O)c1 | 0 | 63 | 0 | 0 | 0
C[C@H](CO)N1C[C@H](C)[C@H](CN(C)C(=O)Nc2ccc(F)cc2)Oc2ncc(C#Cc3cccc(F)c3)cc2C1=O | - | 0 | - | - | -
CCCCCCCCN1C(=O)[C@@H](CC(=O)N2CCN(C(=O)c3ccco3)CC2)C[C@@]2(C(=O)OC)C1=C[C@H](C1CCCC1)O[C@@H]2C | 0 | 54 | 0 | 0 | 0
CC(C)[C@@H](C(=O)N[C@@H](CCc1ccc(O)cc1)C(=O)O)N(C)C(=O)[C@H](CO)NC(=O)[C@@H](O)[C@H](N)CCCCCCCCl | 61.9 | - | 0 | 0 | 0
CC(=O)c1cccc(NC(=O)C(C)OC(=O)CCCN=C2NS(=O)(=O)c3ccccc32)c1 (stereo not given) | 0 | 0 | 0 | 0 | 0
CCCCn1c(-c2ccncc2)nc2c1c(=O)[nH]c(=O)n2CC(C)C | - | 70.1 | - | - | -
CCOc1ccc(CCNC(=O)c2cc(C)on2)cc1OCC | 0 | 55 | 0 | 0 | 0
Cc1nn(-c2ccccc2)c(N)c1N=Nc1ccc(Cl)cc1 | 0 | 0 | 0 | 0 | 0
CC(C)N(C(=O)[C@H]1C[C@H](CC(=O)NCCCN(C)C)C(=O)N2CCc3c([nH]c4cc(-c5ccco5)ccc34)[C@]12C)C(C)C | 0 | 0 | 29 | 0 | 0
Cc1cccc[n+]1CC(=O)/C=C1\N(C)c2ccccc2C1(C)C | 0 | 0 | 0 | 0 | 0
Cc1noc(C)c1NC(=O)N(C)C[C@H]1Oc2ccc(NC(=O)Cc3ccccc3)cc2CC(=O)N([C@@H](C)CO)C[C@@H]1C | 0 | 0 | 0 | 77 | 0
CC(C)NC(=O)Nc1cccc2c1O[C@H](CN(C)C(=O)NC(C)C)[C@H](C)CN(C)C2=O | - | 0 | - | - | -
C[C@H](CO)N1C[C@H](C)[C@H](CN(C)Cc2cncnc2)Oc2cc(C#CC3CCCC3)ccc2S1(=O)=O | 0 | 0 | 0 | 0 | 0
Cc1cc(N2CCN(c3ncccn3)CC2)nc2c(C)cccc12 | 0 | 0 | 41.1 | 0 | 0

High-throughput results from PubChem BioAssay.
